In the library only some 2.5% were active in any assay of this set; here they are far more common.
SENP8 block-1 = SENP8 (human) protease inhibition; hit rate 0.64% among 360,000; recombinant SENP8, Nedd8 substrate fluorescence; inhibition, % at 20 µM; AID 602440; in the data active = inhibition mostly above about 40%, no sharp cut-off; inactive = mostly below about 27%
Target sequence (Q96LD8 whole entry, looked up): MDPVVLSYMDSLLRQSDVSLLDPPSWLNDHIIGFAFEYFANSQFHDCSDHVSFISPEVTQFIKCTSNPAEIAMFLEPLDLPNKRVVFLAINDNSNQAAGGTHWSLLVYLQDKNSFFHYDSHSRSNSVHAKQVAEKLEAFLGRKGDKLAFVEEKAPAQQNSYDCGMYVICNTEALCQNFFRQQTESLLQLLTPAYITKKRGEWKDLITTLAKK
SENP7 inh = blocks the human protease SENP7; recombinant SENP7, Z-RLRGG-aminoluciferin luminescence, 40 min; inhibition, % at 5 µM; hit rate 1.5% among 330,000;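 active = inhibition above about 50% at the single test dose, limit read from the data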
SENP1 inh = inhibitors of human SENP1 SUMO protease catalytic domain; Q9P0U3; recombinant SENP1 catalytic domain, CyPet-SUMO1-YPet FRET cleavage; inhibition, % at 10 µM; hit rate 0.21% among 360,000; AID 624204;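 active = inhibition at least 30% at 10 µM, raw YFP signal under a set limit, fluorescence ratio 0.5 to 1.5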
Target sequence (Q9P0U3 419-644 limits assumed): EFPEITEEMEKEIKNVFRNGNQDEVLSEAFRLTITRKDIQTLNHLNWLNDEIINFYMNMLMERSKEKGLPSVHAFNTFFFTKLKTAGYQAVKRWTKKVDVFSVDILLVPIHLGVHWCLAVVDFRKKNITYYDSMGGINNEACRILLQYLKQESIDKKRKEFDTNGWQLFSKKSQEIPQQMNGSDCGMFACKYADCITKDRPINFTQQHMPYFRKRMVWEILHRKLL
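Controls: no-enzyme wells low, DMSO-plus-enzyme wells high control. Test system: human recombinant His6-tagged SENP1 catalytic domain enzyme. Reagent: SFCypet-SUMO1-SFYpet FRET protein substrate, 25 nM final. Doses: one dose per compound, 10 µM, 0.5% DMSO. Detection: FRET, CFP and YFP emission. Timing: 50 min reaction at room temperature.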
SENP8 block-2 = blocks the human protease SENP8. Q96LD8. AID 2540. inhibition, % at 10 µM. hit rate 1.2% among 330,000. purified SENP8, Z-RLRGG-aminoluciferin cleavage, luminescence; in the data active = inhibition above about 50%
SENP6 block = inhibitors of human SENP6 protease; Q9GZR1; Recombinant SENP6 catalytic domain, aminoluciferin luminescence; inhibition, % at 10 µM; hit rate 1.8% among 330,000; AID 2599;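 active = inhibition above about 50% at the single tested dose, limit read from the data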
SENP1 conf = SENP1 (human) inhibition, single concentration confirmation | shares compounds with SENP1 inh | recombinant SENP1, CyPet-SUMO1-YPet FRET cleavage | inhibition, % at 10 µM | hit rate 34% among 520 | AID 651678; in the data active = inhibition mostly above about 35%, no sharp cut-off; inactive = mostly below about 32%
SENP1 kinetic = confirmation of human SENP1 SUMO protease inhibitors, kinetic | shares compounds with SENP1 inh | recombinant SENP1, CyPet-SUMO1-YPet FRET kinetic cleavage | inhibition, % at 10 µM | hit rate 26% among 520; in the data active = inhibition mostly above about 32%, no sharp cut-off; inactive = mostly below about 29%
Hits are given with their value.

`Nc1nc(N)c2sc3nc(C(F)(F)F)cc(C(F)(F)F)c3c2n1` gave SENP8 block-1 inactive, SENP7 inh inactive, SENP1 inh 68, SENP8 block-2 inactive, SENP6 block inactive, SENP1 conf 35 and SENP1 kinetic inactive.
`CC1(C(=O)Nc2ccc3c(c2)OCCO3)CN(S(C)(=O)=O)CC(=O)N1Cc1cccs1` (centres undefined) gave SENP8 block-1 inactive and SENP1 inh inactive.
Screening CCOC(=O)C(C)Sc1nnc(Cc2cc(=O)[nH]c(=O)[nH]2)n1-c1ccc(Cl)cc1 (centres undefined) returned SENP8 block-1 inactive, SENP7 inh inactive, SENP1 inh 64.2, SENP8 block-2 inactive, SENP6 block inactive, SENP1 conf inactive and SENP1 kinetic inactive.
`O=C1Nc2ccccc2Oc2cc([N+](=O)[O-])cc(Oc3ccccc3)c21` gave SENP8 block-1 inactive, SENP7 inh inactive, SENP1 inh 59.0, SENP8 block-2 inactive, SENP6 block inactive, SENP1 conf inactive and SENP1 kinetic inactive.
`CCC(C)(C)NC(=O)C(c1cccc(OC)c1OC)N(C(=O)CCC(=O)Nc1cc(C)on1)C(C)C` (centres undefined) gave SENP8 block-1 inactive, SENP7 inh inactive, SENP1 inh inactive, SENP8 block-2 inactive and SENP6 block inactive.
For N#C/C(=C\C=C\c1ccccc1[N+](=O)[O-])c1nc(-c2ccc3c(c2)OCO3)cs1 the results were SENP8 block-1 inactive, SENP7 inh inactive, SENP1 inh 53.5, SENP8 block-2 inactive, SENP6 block inactive, SENP1 conf inactive and SENP1 kinetic inactive.
`O=C(CC1(CC2=NS(=O)(=O)c3ccccc3N2)CCCC1)NCCc1ccccc1` gave SENP8 block-1 inactive, SENP7 inh inactive, SENP1 inh inactive, SENP8 block-2 inactive and SENP6 block inactive.
`CCOc1ccc(/C=C2\SC(=S)N(NS(=O)(=O)c3ccccc3)C2=O)cc1OC` gave SENP8 block-1 inactive, SENP7 inh inactive, SENP1 inh inactive, SENP8 block-2 inactive and SENP6 block inactive.
O=C(O)c1ccc(S(=O)(=O)N(CCc2ccccc2)Cc2ccc(Cl)cc2)cc1 was read as SENP8 block-1 inactive, SENP7 inh inactive, SENP1 inh inactive, SENP8 block-2 inactive and SENP6 block inactive.
For c1ccc(CNc2ccc3c(c2)ncn3C2CCCCC2)nc1 the results were SENP8 block-1 inactive, SENP7 inh inactive, SENP1 inh inactive, SENP8 block-2 inactive and SENP6 block inactive.
Screening Brc1ccc(-c2nc3ncccn3c2Nc2ccc3c(c2)OCCO3)o1 returned SENP8 block-1 inactive, SENP7 inh inactive, SENP1 inh 34.6, SENP8 block-2 inactive, SENP6 block inactive, SENP1 conf inactive and SENP1 kinetic inactive.
`CC(O)(c1ccccc1)c1ccc2ccccc2n1` (centres undefined) gave SENP8 block-1 inactive and SENP1 inh inactive.
Screening COc1ccccc1Cc1c(-c2ccc(Cl)cc2)nc2ccc(Br)cn12 returned SENP8 block-1 inactive, SENP1 inh 42, SENP1 conf inactive and SENP1 kinetic inactive.
`CCOC(=O)c1sc(-c2ccccc2)nc1C` gave SENP8 block-1 inactive, SENP7 inh inactive, SENP1 inh inactive, SENP8 block-2 inactive and SENP6 block inactive.
Screening CCOC(=O)C1=C[C@@H](c2ccccc2)N(S(=O)(=O)c2ccc(C)cc2)[C@H]1c1cccc(Cl)c1 returned SENP8 block-1 inactive and SENP1 inh inactive.
Cc1cccc(C)c1-n1nnnc1-c1nc2cc(Br)ccc2[nH]c1=O was read as SENP8 block-1 inactive and SENP1 inh inactive.
O=C(COC(=O)CCc1ccccc1)NCc1ccc2c(c1)OCO2 was read as SENP8 block-1 inactive, SENP7 inh inactive, SENP1 inh 32, SENP8 block-2 inactive, SENP6 block inactive, SENP1 conf inactive and SENP1 kinetic inactive.
Screening CSc1nnc2c(n1)OC(C)N(C(=O)c1ccccc1)c1ccccc1-2 (centres undefined) returned SENP8 block-1 inactive, SENP7 inh inactive, SENP1 inh 29.8, SENP8 block-2 inactive, SENP6 block inactive, SENP1 conf inactive and SENP1 kinetic 34.5.
Screening N#Cc1ccc(-c2nc3ccc(Cl)cn3c2Cc2ccccc2C(F)(F)F)cc1 returned SENP8 block-1 inactive, SENP1 inh 48, SENP1 conf 55 and SENP1 kinetic 45.
For CCn1c(C)c(C2=CCN(S(=O)(=O)c3ccccc3)CC2)c2ccccc21 the results were SENP8 block-1 inactive, SENP7 inh inactive, SENP1 inh inactive, SENP8 block-2 inactive and SENP6 block inactive.
NC12CC3CC(C1)CC(CO)(C3)O2 was read as SENP8 block-1 inactive, SENP7 inh inactive, SENP1 inh inactive, SENP8 block-2 inactive and SENP6 block inactive.
CCOC(=O)c1cc(CC)sc1NC(=O)CN1C(=O)C(=O)N(CC(C)C)C1=O was read as SENP8 block-1 inactive, SENP7 inh inactive, SENP1 inh inactive, SENP8 block-2 inactive and SENP6 block inactive.
For O=C(NC(Cc1ccccc1)C(=O)O)/C(=C\c1ccc([N+](=O)[O-])cc1)NC(=O)c1ccco1 (centres undefined) the results were SENP8 block-1 inactive, SENP7 inh inactive, SENP1 inh 32.8, SENP8 block-2 inactive, SENP6 block inactive, SENP1 conf inactive and SENP1 kinetic inactive.
Screening Cc1cccc(NS(=O)(=O)Cc2ccccc2)n1 returned SENP8 block-1 inactive, SENP7 inh inactive, SENP1 inh inactive, SENP8 block-2 inactive and SENP6 block inactive.
`O=C1c2ccccc2C(=O)N1CCN1CCOCC1` gave SENP8 block-1 inactive, SENP7 inh inactive, SENP1 inh inactive, SENP8 block-2 inactive and SENP6 block inactive.
For Cc1nc2ccc(NS(=O)(=O)c3c(F)cc(F)cc3Br)cc2s1 the results were SENP8 block-1 inactive, SENP7 inh inactive, SENP1 inh 43.6, SENP8 block-2 inactive, SENP6 block inactive, SENP1 conf inactive and SENP1 kinetic inactive.
`CCC(=NN=C(CC)c1ccccc1O)c1ccccc1O` gave SENP8 block-1 inactive, SENP1 inh 46.6, SENP1 conf 130.1 and SENP1 kinetic 73.4.
For Cc1cccc(-n2c(SCc3cc(=O)n4ccsc4n3)nc3ccccc32)c1 the results were SENP8 block-1 inactive, SENP7 inh inactive, SENP1 inh 31, SENP8 block-2 inactive, SENP6 block inactive, SENP1 conf 40 and SENP1 kinetic inactive.
COc1ccc(C=C2SC(=S)NC2=O)cc1 was read as SENP8 block-1 inactive and SENP1 inh inactive.
Cc1c(/C=N/Nc2ccc([N+](=O)[O-])cn2)c2ccccc2n1Cc1ccccc1 was read as SENP8 block-1 inactive, SENP7 inh inactive, SENP1 inh 63, SENP8 block-2 inactive, SENP6 block inactive, SENP1 conf inactive and SENP1 kinetic inactive.

Bioassay records: PubChem BioAssay, Sanford-Burnham Center for Chemical Genomics
